According to ChEMBL document CHEMBL1148202, “Lasonolides C-g, five new lasonolide compounds from the sponge Forcepia sp” (J Nat Prod, 2004):

Experiments:
Assay type in all cases: functional, cell-based
PANC-1 = test: Cytotoxicity against human PANC1 cells
Summary of the method: (§1)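 Human tumour cell lines (A549 lung adenocarcinoma, PANC-1 pancreatic, NCI/ADR-RES […], formerly MCF-7/ADR) obtained from ATCC. In vitro proliferation inhibition run by a previously described protocol. Each sample assayed at least three times to derive the final IC50.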

NCI/ADR-RES = test: Cytotoxicity against human NCI/ADR-RES cells; summary of the method: as §1
A549 = test: Cytotoxicity against human A549 cells; summary of the method: as §1

Row | SMILES | IC50 (PANC-1) | IC50 (NCI/ADR-RES) | IC50 (A549)
1 | C=C(CCC(C)C)COC(=O)[C@H](O)C/C=C\C[C@@H]1O[C@@H]2/C=C/C/C=C/C(C)=C\[C@H]3O[C@@H](C/C=C/C=C/C(=O)O[C@H](C2)[C@@]1(C)CO)C[C@H](O)[C@H]3C [LASONOLIDE A] | 89 nM | 490 nM | 8.6 nM
2 | C=C(COC(=O)[C@H](O)C/C=C\C[C@@H]1O[C@@H]2/C=C/C/C=C/C(C)=C\[C@H]3O[C@@H](C/C=C/C=C/C(=O)O[C@H](C2)[C@@]1(C)CO)C[C@H](O)[C@H]3C)C(O)CC(C)C (stereo partly drawn) [LASONOLIDE C] | 380 nM | 1120 nM | 130 nM
3 | CC1=C/[C@H]2O[C@@H](C/C=C/C=C/C(=O)O[C@@H]3C[C@@H](/C=C/C\C=C\1)O[C@@H](C/C=C\CCO)[C@]3(C)CO)C[C@H](O)[C@H]2C [LASONOLIDE D] | 4890 nM | > 9000 nM | 4500 nM
4 | CCOC(=O)[C@H](O)C/C=C\C[C@@H]1O[C@@H]2/C=C/C/C=C/C(C)=C\[C@H]3O[C@@H](C/C=C/C=C/C(=O)O[C@H](C2)[C@@]1(C)CO)C[C@H](O)[C@H]3C [LASONOLIDE E] | 570 nM | > 8000 nM | 310 nM
5 | C=C(COC(=O)[C@H](O)C/C=C\C[C@@H]1O[C@@H]2/C=C/C/C=C/C(C)=C\[C@H]3O[C@@H](C/C=C/C=C/C(=O)O[C@H](C2)[C@@]1(C)COC(=O)CCCCCCCCCCC)C[C@H](O)[C@H]3C)C(O)CC(C)C (stereo partly drawn) [LASONOLIDE G] | > 6000 nM | > 6000 nM | > 6000 nM
6 | CC1=C/[C@H]2O[C@@H](C/C=C/C=C/C(=O)O[C@@H]3C[C@@H](/C=C/C\C=C\1)O[C@@H](C/C=C\C[C@@H](O)C(=O)O)[C@]3(C)CO)C[C@H](O)[C@H]2C [LASONOLIDES F] | 15600 nM | > 9000 nM | > 9000 nM
